According to ChEMBL document CHEMBL3872208, “Synthesis and pharmacological characterization of novel N-(trans-4-(2-(4-(benzo[d]isothiazol-3-yl)piperazin-1-yl)ethyl)cyclohexyl)amides as potential multireceptor atypical antipsychotics” (Eur J Med Chem, 2016):
Active and inactive are the calls of the source. No cut-off for these calls is given here.

Target: D(2) dopamine receptor (Homo sapiens, UniProt P14416)
Assay: Displacement of [3H]spiperone from recombinant human D2L receptor expressed in CHO cell membranes after 60 mins by scintillation counting method
Details: not given

D(2) dopamine receptor, sequence (P14416 whole entry): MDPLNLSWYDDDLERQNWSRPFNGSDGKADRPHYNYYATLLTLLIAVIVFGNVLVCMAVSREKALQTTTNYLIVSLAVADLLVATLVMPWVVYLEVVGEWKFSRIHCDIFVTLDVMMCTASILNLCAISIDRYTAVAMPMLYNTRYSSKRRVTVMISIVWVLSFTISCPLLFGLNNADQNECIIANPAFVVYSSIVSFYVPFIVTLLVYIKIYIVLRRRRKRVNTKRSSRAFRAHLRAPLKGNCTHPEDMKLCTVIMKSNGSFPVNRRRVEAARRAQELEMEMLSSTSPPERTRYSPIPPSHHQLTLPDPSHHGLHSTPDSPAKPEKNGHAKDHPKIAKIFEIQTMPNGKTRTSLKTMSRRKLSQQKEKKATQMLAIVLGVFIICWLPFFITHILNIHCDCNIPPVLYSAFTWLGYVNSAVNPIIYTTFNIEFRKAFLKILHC

Compound	Ki [nM]
O=C(N[C@H]1CC[C@H](CCN2CCN(c3nsc4ccccc34)CC2)CC1)c1cccnc1	0.85
O=C(N[C@H]1CC[C@H](CCN2CCN(c3nsc4ccccc34)CC2)CC1)N1CCOCC1	2.2
CCC(=O)N[C@H]1CC[C@H](CCN2CCN(c3nsc4ccccc34)CC2)CC1	18
CCOC(=O)N[C@H]1CC[C@@H](CCN2CCN(c3nsc4ccccc34)CC2)CC1	4
O=C(N[C@H]1CC[C@@H](CCN2CCN(c3nsc4ccccc34)CC2)CC1)c1ccco1	6.3

Now from value to compound:

Ki [nM]	Compound
14	Nc1ccc2c(N3CCN(CC[C@H]4CC[C@H](NC(=O)c5ccco5)CC4)CC3)nsc2c1
0.51	O=C(Nc1cccnc1)N[C@H]1CC[C@H](CCN2CCN(c3nsc4ccccc34)CC2)CC1
0.53	CN(C)C(=O)N[C@H]1CC[C@H](CCN2CCN(c3nsc4ccccc34)CC2)CC1
10	CCOC(=O)N1CCC(CCN2CCN(c3nsc4ccccc34)CC2)CC1
8.9	CS(=O)(=O)N[C@H]1CC[C@H](CCN2CCN(c3nsc4ccccc34)CC2)CC1
9.6	COCC(=O)N[C@H]1CC[C@H](CCN2CCN(c3nsc4ccccc34)CC2)CC1
0.72	CC(C)N(C(=O)N[C@H]1CC[C@H](CCN2CCN(c3nsc4ccccc34)CC2)CC1)C(C)C
0.33	O=C(N[C@H]1CC[C@H](CCN2CCN(c3nsc4ccccc34)CC2)CC1)c1ccccc1

Target: T1, 5-hydroxytryptamine receptor 1A (Homo sapiens) (UniProt P08908)
T1 sequence (whole entry): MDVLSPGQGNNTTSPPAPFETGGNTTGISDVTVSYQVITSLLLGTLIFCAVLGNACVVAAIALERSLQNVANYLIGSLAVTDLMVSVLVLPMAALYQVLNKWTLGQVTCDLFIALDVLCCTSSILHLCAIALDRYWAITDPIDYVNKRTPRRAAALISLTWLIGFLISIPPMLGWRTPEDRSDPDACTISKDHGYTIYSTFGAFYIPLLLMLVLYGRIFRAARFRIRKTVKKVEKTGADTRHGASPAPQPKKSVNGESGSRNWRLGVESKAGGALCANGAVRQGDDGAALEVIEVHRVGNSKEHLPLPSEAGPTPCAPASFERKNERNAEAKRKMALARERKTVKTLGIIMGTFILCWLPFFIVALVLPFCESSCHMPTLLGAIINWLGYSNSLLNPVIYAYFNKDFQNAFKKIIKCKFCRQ
Details: CHO-K1, 10 uM

inhibition [%]	Compound
108	CSc1ccc2c(c1)C(N1CCN(C)CC1)Cc1ccccc1S2 (stereo not drawn)

Target: D(3) dopamine receptor (Homo sapiens, UniProt P35462)
Assay: Displacement of [3H]methyl-spiperone from recombinant human D3 receptor expressed in CHO cell membranes after 60 mins by scintillation counting method
Details: not given

D(3) dopamine receptor, sequence (P35462 whole entry): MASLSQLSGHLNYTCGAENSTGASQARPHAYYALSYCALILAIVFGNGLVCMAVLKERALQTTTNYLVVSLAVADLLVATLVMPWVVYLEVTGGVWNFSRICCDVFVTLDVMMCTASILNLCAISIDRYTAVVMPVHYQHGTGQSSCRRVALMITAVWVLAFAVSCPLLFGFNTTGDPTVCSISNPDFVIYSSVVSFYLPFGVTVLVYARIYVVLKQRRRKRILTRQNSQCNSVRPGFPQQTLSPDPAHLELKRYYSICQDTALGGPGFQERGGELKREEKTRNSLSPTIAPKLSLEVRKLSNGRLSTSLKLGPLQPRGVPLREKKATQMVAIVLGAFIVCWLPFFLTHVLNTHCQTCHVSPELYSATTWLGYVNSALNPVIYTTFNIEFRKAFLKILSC

Compound	Ki [nM]
O=C(N[C@H]1CC[C@H](CCN2CCN(c3nsc4ccccc34)CC2)CC1)c1cccnc1	0.09
O=C(N[C@H]1CC[C@H](CCN2CCN(c3nsc4ccccc34)CC2)CC1)N1CCOCC1	1.6
CCC(=O)N[C@H]1CC[C@H](CCN2CCN(c3nsc4ccccc34)CC2)CC1	0.052
CCOC(=O)N[C@H]1CC[C@@H](CCN2CCN(c3nsc4ccccc34)CC2)CC1	2
O=C(N[C@H]1CC[C@@H](CCN2CCN(c3nsc4ccccc34)CC2)CC1)c1ccco1	2.3

Results, then the compound that gave them:

Ki [nM]	Compound
1.2	CN(C(=O)N[C@H]1CC[C@H](CCN2CCN(c3nsc4ccccc34)CC2)CC1)c1ccccc1
1.1	Nc1ccc2c(N3CCN(CC[C@H]4CC[C@H](NC(=O)c5ccco5)CC4)CC3)nsc2c1
0.055	O=C(Nc1cccnc1)N[C@H]1CC[C@H](CCN2CCN(c3nsc4ccccc34)CC2)CC1
0.4	CN(C)C(=O)N[C@H]1CC[C@H](CCN2CCN(c3nsc4ccccc34)CC2)CC1
8.7	CCOC(=O)N1CCC(CCN2CCN(c3nsc4ccccc34)CC2)CC1
0.095	CS(=O)(=O)N[C@H]1CC[C@H](CCN2CCN(c3nsc4ccccc34)CC2)CC1
0.31	COCC(=O)N[C@H]1CC[C@H](CCN2CCN(c3nsc4ccccc34)CC2)CC1
1.4	CC(C)N(C(=O)N[C@H]1CC[C@H](CCN2CCN(c3nsc4ccccc34)CC2)CC1)C(C)C
0.047	O=C(N[C@H]1CC[C@H](CCN2CCN(c3nsc4ccccc34)CC2)CC1)c1ccccc1

Test system: CHO
Assay: Selectivity ratio of Ki for displacement of [3H]spiperone from recombinant human D2L receptor expressed in CHO cell membranes to Ki for displacement of [3H]methyl-spiperone from recombinant human D3 receptor expressed in CHO cell membranes
Details: not given
Summary of the method: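 D2L binding: CHO membranes (16 µg protein) with 0.3 nM [3H]methyl-spiperone in 50 mM Tris-HCl pH 7.4, 120 mM NaCl, 10 mM MgCl2, 1 mM EDTA, with butaclamol for nonspecific binding. D3 binding: membranes (8 µg) with 0.3 nM [3H]methyl-spiperone in the same Tris buffer with 5 mM KCl, 5 mM MgCl2, 5 mM EDTA, with (+)butaclamol for nonspecific binding. Both run 60 min at 22 °C, then GF/B filtration. Ki by Cheng–Prusoff; ratio is D2 Ki/D3 Ki.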

Compound	Ratio Ki
O=C(N[C@H]1CC[C@H](CCN2CCN(c3nsc4ccccc34)CC2)CC1)c1ccc[nH]1	0.68
O=C(N[C@H]1CC[C@H](CCN2CCN(c3nsc4ccccc34)CC2)CC1)c1cccnc1	9.44
Nc1ccc2c(N3CCN(CC[C@H]4CC[C@H](NC(=O)c5ccco5)CC4)CC3)nsc2c1	12.7
O=C(Nc1cccnc1)N[C@H]1CC[C@H](CCN2CCN(c3nsc4ccccc34)CC2)CC1	9.27
CN(C)C(=O)N[C@H]1CC[C@H](CCN2CCN(c3nsc4ccccc34)CC2)CC1	1.33
CCOC(=O)N1CCC(CCN2CCN(c3nsc4ccccc34)CC2)CC1	1.15
CS(=O)(=O)N[C@H]1CC[C@H](CCN2CCN(c3nsc4ccccc34)CC2)CC1	93.7
COCC(=O)N[C@H]1CC[C@H](CCN2CCN(c3nsc4ccccc34)CC2)CC1	31
O=C(N[C@H]1CC[C@H](CCN2CCN(c3nsc4ccccc34)CC2)CC1)N1CCOCC1	1.38
CC(C)N(C(=O)N[C@H]1CC[C@H](CCN2CCN(c3nsc4ccccc34)CC2)CC1)C(C)C	0.51
CCC(=O)N[C@H]1CC[C@H](CCN2CCN(c3nsc4ccccc34)CC2)CC1	346
O=C(N[C@H]1CC[C@H](CCN2CCN(c3nsc4ccccc34)CC2)CC1)c1ccccc1	7.02
CCOC(=O)N[C@H]1CC[C@@H](CCN2CCN(c3nsc4ccccc34)CC2)CC1	2
O=C(N[C@H]1CC[C@@H](CCN2CCN(c3nsc4ccccc34)CC2)CC1)c1ccco1	2.74

Test system: Rattus norvegicus
Assay: Toxicity in Sprague-Dawley rat assessed as cataleptogenic effect by measuring time spent in cataleptic position at 1 to 10 mg/kg, po measured after 0.5 to 2 hrs
Format: organism-based
Details: in vivo
Summary of the method: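 Male SD rats (180–250 g, n = 7) dosed orally at 1.0, 3.0 or 10.0 mg/kg. Forepaws placed on a bar 0.9 cm in diameter, 11 cm high, at 30, 60 and 120 min after dosing. Time held is expressed as a percentage of the 60 s maximum (mean ± SEM).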

Compound	Activity
Cc1nc2n(c(=O)c1CCN1CCC(c3noc4cc(F)ccc34)CC1)CCCC2 [RISPERIDONE]	Non-Toxic

Target: T2, 5-hydroxytryptamine receptor 1A (Homo sapiens, UniProt P08908)
T2 sequence (P08908 whole entry): T1 sequence (whole entry)
Assay: Displacement of [3H]8-OH-DPAT from recombinant human 5-HT1A receptor expressed in HEK293 cell membranes after 60 mins by scintillation counting method
Details: not given

Compound	Ki [nM]
O=S(=O)(N[C@H]1CC[C@H](CCN2CCN(c3nsc4ccccc34)CC2)CC1)c1cccs1	1.1
O=C(N[C@H]1CC[C@H](CCN2CCN(c3nsc4ccccc34)CC2)CC1)c1cccnc1	2.1
O=C(N[C@H]1CC[C@H](CCN2CCN(c3nsc4ccccc34)CC2)CC1)N1CCOCC1	15
CCC(=O)N[C@H]1CC[C@H](CCN2CCN(c3nsc4ccccc34)CC2)CC1	1.5
CCOC(=O)N[C@H]1CC[C@@H](CCN2CCN(c3nsc4ccccc34)CC2)CC1	0.57
O=C(N[C@H]1CC[C@@H](CCN2CCN(c3nsc4ccccc34)CC2)CC1)c1ccco1	2.2

Next, values leading:

Ki [nM]	Compound
5.2	CN(C(=O)N[C@H]1CC[C@H](CCN2CCN(c3nsc4ccccc34)CC2)CC1)c1ccccc1
33	Nc1ccc2c(N3CCN(CC[C@H]4CC[C@H](NC(=O)c5ccco5)CC4)CC3)nsc2c1
12	O=C(Nc1cccnc1)N[C@H]1CC[C@H](CCN2CCN(c3nsc4ccccc34)CC2)CC1
1.2	CN(C)C(=O)N[C@H]1CC[C@H](CCN2CCN(c3nsc4ccccc34)CC2)CC1
1.3	CCOC(=O)N1CCC(CCN2CCN(c3nsc4ccccc34)CC2)CC1
1.3	CS(=O)(=O)N[C@H]1CC[C@H](CCN2CCN(c3nsc4ccccc34)CC2)CC1
3	COCC(=O)N[C@H]1CC[C@H](CCN2CCN(c3nsc4ccccc34)CC2)CC1
2.3	CC(C)N(C(=O)N[C@H]1CC[C@H](CCN2CCN(c3nsc4ccccc34)CC2)CC1)C(C)C
1.7	O=C(N[C@H]1CC[C@H](CCN2CCN(c3nsc4ccccc34)CC2)CC1)c1ccccc1

Target: T3, 5-hydroxytryptamine receptor 2A (Homo sapiens, UniProt P28223)
Assay: Displacement of [3H]ketanserin from recombinant human 5-HT2A receptor expressed in HEK293 cell membranes after 60 mins by scintillation counting method
Details: not given

T3 sequence (P28223 whole entry): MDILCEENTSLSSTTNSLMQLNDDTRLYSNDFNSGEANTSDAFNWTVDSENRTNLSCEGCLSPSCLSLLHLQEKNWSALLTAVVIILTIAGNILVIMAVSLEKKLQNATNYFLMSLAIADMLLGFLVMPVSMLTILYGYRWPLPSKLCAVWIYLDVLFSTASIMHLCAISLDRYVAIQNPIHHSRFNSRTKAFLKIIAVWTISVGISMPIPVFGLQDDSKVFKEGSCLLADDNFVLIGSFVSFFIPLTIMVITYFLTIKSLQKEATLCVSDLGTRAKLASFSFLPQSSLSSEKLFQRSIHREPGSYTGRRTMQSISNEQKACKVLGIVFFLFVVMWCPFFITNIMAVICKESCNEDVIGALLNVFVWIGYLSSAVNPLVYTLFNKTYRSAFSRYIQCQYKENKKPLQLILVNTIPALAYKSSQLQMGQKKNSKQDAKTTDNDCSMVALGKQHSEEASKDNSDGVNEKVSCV

Compound	Ki [nM]
O=C(N[C@H]1CC[C@H](CCN2CCN(c3nsc4ccccc34)CC2)CC1)c1cccnc1	0.29
O=C(N[C@H]1CC[C@H](CCN2CCN(c3nsc4ccccc34)CC2)CC1)N1CCOCC1	3.2
CCC(=O)N[C@H]1CC[C@H](CCN2CCN(c3nsc4ccccc34)CC2)CC1	1.1
CCOC(=O)N[C@H]1CC[C@@H](CCN2CCN(c3nsc4ccccc34)CC2)CC1	0.18
O=C(N[C@H]1CC[C@@H](CCN2CCN(c3nsc4ccccc34)CC2)CC1)c1ccco1	0.19

More lines, now with the values ahead:

Ki [nM]	Compound
4.3	Nc1ccc2c(N3CCN(CC[C@H]4CC[C@H](NC(=O)c5ccco5)CC4)CC3)nsc2c1
0.14	O=C(Nc1cccnc1)N[C@H]1CC[C@H](CCN2CCN(c3nsc4ccccc34)CC2)CC1
0.6	CN(C)C(=O)N[C@H]1CC[C@H](CCN2CCN(c3nsc4ccccc34)CC2)CC1
3.3	CCOC(=O)N1CCC(CCN2CCN(c3nsc4ccccc34)CC2)CC1
0.28	CS(=O)(=O)N[C@H]1CC[C@H](CCN2CCN(c3nsc4ccccc34)CC2)CC1
0.24	COCC(=O)N[C@H]1CC[C@H](CCN2CCN(c3nsc4ccccc34)CC2)CC1
0.38	CC(C)N(C(=O)N[C@H]1CC[C@H](CCN2CCN(c3nsc4ccccc34)CC2)CC1)C(C)C
0.24	O=C(N[C@H]1CC[C@H](CCN2CCN(c3nsc4ccccc34)CC2)CC1)c1ccccc1

Test system: Rattus norvegicus
Assay: Antipsychotic activity in Sprague-Dawley rat assessed as inhibition of conditioned avoidance behavior at 1.0 to 2.0 mg/kg, ip administered as single dose measured after 1 hr
Format: functional, organism-based
Details: not given
Summary of the method: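 Male SD rats (150–180 g, 6 per group) trained in automated shuttle-boxes; only rats exceeding 80% avoidance were used. Single i.p. dose of 1.0 or 2.0 mg/kg given 1 h before a 20-trial session. Read-out is percentage of avoidance (mean ± SEM, n = 6), compared with the vehicle group.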

Compound	inhibition
O=S(=O)(N[C@H]1CC[C@H](CCN2CCN(c3nsc4ccccc34)CC2)CC1)c1cccs1	Active

Target: T3, 5-hydroxytryptamine receptor 2A
Details: CHO-K1, 10 uM

inhibition [%]	Compound
100	CSc1ccc2c(c1)C(N1CCN(C)CC1)Cc1ccccc1S2 (stereo not drawn)
